How the values were obtained:
Plasma [1] = experiment: Retention time of the compound in rat plasma treated with [14C]-EW-7197, po by LC-MS analysis; assay type: ADME, organism-based
[2] = Drug level in rat bile treated with [14C]-EW-7197, po by LC-MS analysis; assay type: ADME, organism-based; details: in vivo
[3] = Drug level in rat feces treated with [14C]-EW-7197, po by LC-MS analysis; assay type: ADME, organism-based; details: in vivo
[4] = Drug level in rat urine treated with [14C]-EW-7197, po by LC-MS analysis; assay type: ADME, organism-based; details: in vivo
Homo sapiens = species: Homo sapiens; experiment: Selectivity index, ratio of IC50 for recombinant human p38-alpha to IC50 for GST-fused recombinant human ALK5
Outline: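 Ratio of p38α IC50 to ALK5 IC50. ALK5 was a human recombinant GST-fusion protein expressed in Sf9 insect cells via baculovirus. p38α was […] human recombinant protein expressed in E. coli and purified on Ni-NTA agarose. Both were run in a radioisotopic ³³P protein kinase assay (³³PanQinase), with casein as the ALK5 substrate and ATF2 as the p38α substrate.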

TGF-beta receptor type-1 = molecular target: T1, TGF-beta receptor type-1 (Homo sapiens, UniProt P36897); experiment: Inhibition of GST-fused recombinant human ALK5 expressed in baculovirus-infected insect Sf9 cells using casein as substrate by radioisotope-based assay
T1 sequence (P36897 whole entry): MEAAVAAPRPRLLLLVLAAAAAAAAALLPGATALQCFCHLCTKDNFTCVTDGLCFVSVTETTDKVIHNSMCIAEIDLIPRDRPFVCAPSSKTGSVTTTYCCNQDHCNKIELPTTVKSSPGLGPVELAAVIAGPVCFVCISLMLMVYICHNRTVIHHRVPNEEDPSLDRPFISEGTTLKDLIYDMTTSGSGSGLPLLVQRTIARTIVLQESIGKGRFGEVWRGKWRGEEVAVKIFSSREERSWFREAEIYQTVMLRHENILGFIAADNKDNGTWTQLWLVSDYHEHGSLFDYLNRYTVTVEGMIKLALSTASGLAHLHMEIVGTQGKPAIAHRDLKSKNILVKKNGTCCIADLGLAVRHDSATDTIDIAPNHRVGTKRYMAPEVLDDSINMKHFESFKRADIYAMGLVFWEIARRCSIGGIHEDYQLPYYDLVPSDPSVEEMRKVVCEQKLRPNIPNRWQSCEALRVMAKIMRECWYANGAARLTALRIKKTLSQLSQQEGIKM

[5] = molecular target: Mitogen-activated protein kinase 14 (Homo sapiens, UniProt Q16539); experiment: Inhibition of recombinant human p38-alpha expressed in Escherichia coli using ATF2 as substrate by radioisotope-based assay
Sequence of Mitogen-activated protein kinase 14 (Q16539 whole entry): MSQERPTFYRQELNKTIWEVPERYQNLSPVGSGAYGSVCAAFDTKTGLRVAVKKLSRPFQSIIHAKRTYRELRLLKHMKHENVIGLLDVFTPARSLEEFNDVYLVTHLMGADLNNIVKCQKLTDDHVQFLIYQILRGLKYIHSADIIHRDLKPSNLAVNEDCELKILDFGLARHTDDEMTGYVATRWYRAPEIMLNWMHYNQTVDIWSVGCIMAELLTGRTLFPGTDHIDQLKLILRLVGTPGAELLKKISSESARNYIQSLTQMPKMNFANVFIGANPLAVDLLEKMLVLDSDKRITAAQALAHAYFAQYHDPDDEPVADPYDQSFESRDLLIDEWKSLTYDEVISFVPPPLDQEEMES

[6] = Retention time of the compound in rat urine treated with [14C]-EW-7197, po by LC-MS analysis; assay type: ADME, organism-based
Plasma [7] = experiment: Drug level in rat plasma treated with [14C]-EW-7197, po by LC-MS analysis; assay type: ADME, organism-based; details: in vivo
[8] = Retention time of the compound in rat bile treated with [14C]-EW-7197, po by LC-MS analysis; assay type: ADME, organism-based
[9] = molecular target: T2, TGF-beta receptor type-1 (Homo sapiens) (UniProt P36897); experiment: Potency index, ratio of SB-505124 IC50 to compound IC50 for GST-fused recombinant human ALK5 expressed in baculovirus-infected insect Sf9 cells
T2 sequence (whole entry): T1 sequence (P36897 whole entry)

[10] = Drug metabolism in po dosed rat bile assessed as formation of 4-([1,2,4]triazolo[1,5-a]pyridin-6-yl)-5-(6-methylpyridin-2-yl)-1H-imidazole-2-carboxylic acid by LC-MS analysis; assay type: ADME, organism-based; details: in vivo
[11] = Drug metabolism in po dosed rat feces assessed as formation of 4-([1,2,4]triazolo[1,5-a]pyridin-6-yl)-5-(6-methylpyridin-2-yl)-1H-imidazole-2-carboxylic acid by LC-MS analysis; assay type: ADME, organism-based; details: in vivo
[12] = Drug metabolism in po dosed rat feces assessed as formation of (4-([1,2,4]triazolo[1,5-a]pyridin-6-yl)-5-(6-methylpyridin-2-yl)-1H-imidazol-2-yl)methanol by LC-MS analysis; assay type: ADME, organism-based; details: in vivo
Plasma [13] = experiment: Drug metabolism in po dosed rat plasma assessed as formation of 4-([1,2,4]triazolo[1,5-a]pyridin-6-yl)-5-(6-methylpyridin-2-yl)-1H-imidazole-2-carbaldehyde by LC-MS analysis; assay type: ADME, organism-based; details: in vivo
Plasma [14] = experiment: Retention time of the compound in po dosed rat plasma by LC-MS analysis; assay type: ADME, organism-based; details: in vivo
Plasma [15] = experiment: Drug metabolism in po dosed rat plasma assessed as formation of 4-([1,2,4]triazolo[1,5-a]pyridin-6-yl)-5-(6-methylpyridin-2-yl)-1H-imidazole-2-carboxylic acid by LC-MS analysis; assay type: ADME, organism-based; details: in vivo
[16] = Drug metabolism in po dosed rat bile assessed as formation of 4-([1,2,4]triazolo[1,5-a]pyridin-6-yl)-5-(6-methylpyridin-2-yl)-1H-imidazole-2-carbaldehyde by LC-MS analysis; assay type: ADME, organism-based; details: in vivo
[17] = Drug metabolism in po dosed rat feces assessed as formation of 4-([1,2,4]triazolo[1,5-a]pyridin-6-yl)-5-(6-methylpyridin-2-yl)-1H-imidazole-2-carbaldehyde by LC-MS analysis; assay type: ADME, organism-based; details: in vivo
[18] = Drug metabolism in po dosed rat urine assessed as formation of 4-([1,2,4]triazolo[1,5-a]pyridin-6-yl)-5-(6-methylpyridin-2-yl)-1H-imidazole-2-carboxylic acid by LC-MS analysis; assay type: ADME, organism-based; details: in vivo
[19] = Drug metabolism in po dosed rat urine assessed as formation of (4-([1,2,4]triazolo[1,5-a]pyridin-6-yl)-5-(6-methylpyridin-2-yl)-1H-imidazol-2-yl)methanol by LC-MS analysis; assay type: ADME, organism-based; details: in vivo
[20] = Drug metabolism in po dosed rat urine assessed as formation of 4-([1,2,4]triazolo[1,5-a]pyridin-6-yl)-5-(6-methylpyridin-2-yl)-1H-imidazol-2-ol by LC-MS analysis; assay type: ADME, organism-based; details: in vivo
Plasma [21] = experiment: Drug metabolism in po dosed rat plasma assessed as formation of (4-([1,2,4]triazolo[1,5-a]pyridin-6-yl)-5-(6-methylpyridin-2-yl)-1H-imidazol-2-yl)methanol by LC-MS analysis; assay type: ADME, organism-based; details: in vivo

SMILES | Ratio IC50 (Homo sapiens) | IC50 (TGF-beta receptor type-1) [nM] | IC50 [5] [µM] | other results
Cc1cccc(-c2[nH]c(C(=O)O)nc2-c2ccc3ncnn3c2)n1 |  |  |  | Retention_time (Plasma [1]): 24.43 min; Drug metabolism [2]: metabolite_detected; Drug metabolism [3]: metabolite_detected; Drug metabolism [4]: metabolite_detected
Cc1cccc(-c2[nH]c(CNC(=S)c3cccc(C(N)=O)c3)nc2-c2ccc3ncnn3c2)n1 | 129 | 22 | 2.83 | 
Cc1cccc(-c2nn(CC(=O)Nc3ccccc3F)cc2-c2ccc3ncnn3c2)n1 | > 118 | 85 | > 10 | 
Cc1cccc(-c2[nH]c(C=O)nc2-c2ccc3ncnn3c2)n1 |  |  |  | Drug metabolism [2]: metabolite_detected; Retention_time [6]: 62.37 min; Drug metabolism [3]: metabolite_detected; Drug metabolism (Plasma [7]): metabolite_detected
Cc1cccc(-c2[nH]c(CNC(=O)c3cccc(C#N)c3)nc2-c2ccc3ncnn3c2)n1 | > 111 | 90 | > 10 | 
Cc1cccc(-c2[nH]c(CN)nc2-c2ccc3ncnn3c2)n1 |  |  |  | Retention_time [8]: 68.77 min
Cc1cccc(-c2nn(CC(=O)Nc3cccc(C(N)=O)c3)cc2-c2ccc3ncnn3c2)n1 | > 278 | 36 | > 10 | 
Cc1cccc(-c2[nH]c(Cc3cccc(C(N)=O)c3)nc2-c2ccc3nccnc3c2)n1 | 28 |  |  | 
Cc1cccc(-c2[nH]c(CNC(=O)c3ccccc3)nc2-c2ccc3ncnn3c2)n1 | > 175 | 57 | > 10 | 
Cc1cccc(-c2[nH]c(CO)nc2-c2ccc3ncnn3c2)n1 |  |  |  | Retention_time [8]: 53.65 min; Drug metabolism [3]: metabolite_detected; Drug metabolism [4]: metabolite_detected; Drug metabolism (Plasma [7]): metabolite_detected
Cc1cccc(-c2[nH]c(CNC(=O)c3ccccc3F)nc2-c2ccc3ncnn3c2)n1 | > 270 | 37 | > 10 | 
Cc1cccc(-c2[nH]c(CNC(=O)c3cccc(C(N)=O)c3)nc2-c2ccc3ncnn3c2)n1 | > 94 | 106 | > 10 | 
Cc1cccc(-c2nn(CC(=S)Nc3ccccc3F)cc2-c2ccc3ncnn3c2)n1 | 180 | 29 | 5.21 | 
Cc1cccc(-c2nn(CC(=O)Nc3cccc(C#N)c3)cc2-c2ccc3ncnn3c2)n1 | > 370 | 27 | > 10 | 
Cc1cccc(-c2[nH]c(O)nc2-c2ccc3ncnn3c2)n1 |  |  |  | Retention_time [8]: 54.56 min; Drug metabolism [4]: metabolite_detected
Cc1cccc(-c2[nH]c(CNC(=S)c3cccc(C#N)c3)nc2-c2ccc3ncnn3c2)n1 | 41 | 36 | 1.49 | 
Cc1cccc(-c2nn(CC(=O)Nc3ccccc3)cc2-c2ccc3ncnn3c2)n1 | > 128 | 78 | > 10 | 
Cc1cccc(-c2nn(CC(=S)Nc3cccc(C#N)c3)cc2-c2ccc3ncnn3c2)n1 | 284 | 18 | 5.11 | Ratio IC50 [9]: 3
Cc1cccc(-c2[nH]c(CNc3ccccc3F)nc2-c2ccc3ncnn3c2)n1 [VACTOSERTIB] |  |  |  | Drug metabolism [10]: metabolite_detected; Drug metabolism [11]: metabolite_detected; Drug metabolism [12]: metabolite_detected; Drug metabolism (Plasma [13]): metabolite_detected; Retention_time (Plasma [14]): 71.53 min; Drug metabolism (Plasma [15]): metabolite_detected; Drug metabolism [16]: metabolite_detected; Drug metabolism [17]: metabolite_detected; Drug metabolism [18]: metabolite_detected; Drug metabolism [19]: metabolite_detected; Drug metabolism [20]: metabolite_detected; Drug metabolism (Plasma [21]): metabolite_detected
Cc1cccc(-c2[nH]c(CNC(=S)c3ccccc3)nc2-c2ccc3ncnn3c2)n1 | 79 | 48 | 3.77 | 
Cc1cccc(-c2[nH]c(CNC(=S)c3ccccc3F)nc2-c2ccc3ncnn3c2)n1 | 39 | 27 | 1.05 | 
